In ChEMBL document CHEMBL1151809, “Prenylated and benzylated flavonoids from the fruits of Cudrania tricuspidata” (J Nat Prod, 2009):
pIC50: −log10 of the molar value.

Assays:
[1] = tested on: RAW264.7; assay: Inhibition of LPS-induced nitric oxide production in mouse RAW264.7 cells by Griess assay; format: functional, cell-based
Outline: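 LPS-stimulated RAW 264.7 cells; NO output measured as nitrite in culture supernatant by Griess reagent. IC50 derived, reported as mean ± SD from three separate experiments. Aminoguanidine run as positive control.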

[2] = tested on: RAW264.7; assay: Cytotoxicity against mouse RAW264.7 cells by CCK-8 assay; format: cell-based
Outline: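 Viability read by CCK-8 on the cells remaining after the Griess nitrite assay of the LPS-stimulated RAW 264.7 cultures.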

SMILES	pIC50 [1]	Activity [2]
N=C(N)NN [PIMAGEDINE]	4.55	
C=C(C)C(O)Cc1c(O)cc2occ(-c3ccc(OC)cc3)c(=O)c2c1O (stereo not given)	< 4.30	Non-toxic
O=C1c2c(cc(O)c(Cc3ccc(O)cc3)c2O)O[C@H](c2ccc(O)cc2)[C@H]1O [GERICUDRANIN E]	4.38	Non-toxic
O=C1c2c(O)c(Cc3ccc(O)cc3)c(O)c(Cc3ccc(O)cc3)c2O[C@H](c2ccc(O)cc2)[C@H]1O [GERICUDRANIN D]	< 4.30	Non-toxic
COc1ccc(-c2coc3cc4c(c(O)c3c2=O)C=CC(C)(C)O4)cc1O	< 4.30	Non-toxic
O=C1c2c(O)cc(O)c(Cc3ccc(O)cc3)c2O[C@H](c2ccc(O)cc2)[C@H]1O	< 4.30	Non-toxic

Now those with a higher pIC50 [1], led by results:

pIC50 [1]	SMILES	Activity [2]
4.93	CO[C@@H]1c2c(c(CC=C(C)C)c(O)c3c(=O)c(-c4ccc(O)cc4)coc23)O[C@H]1C(C)(C)O	Non-toxic
4.90	C=C(C)C(O)Cc1c(O)c(CC=C(C)C)c2occ(-c3ccc(O)cc3)c(=O)c2c1O (stereo not given) [ISOERYSENEGALENSEIN E]	Non-toxic
4.74	C=C(C)C(O)Cc1c(O)c(CC=C(C)C)c(O)c2c(=O)c(-c3ccc(O)cc3)coc12 (stereo not given) [ERYSENEGALENSEIN E]	Non-toxic
4.88	CC(C)=CCc1c2c(c3occ(-c4ccc(O)cc4)c(=O)c3c1O)CC(C(C)(C)O)O2 (stereo not given) [SENEGALENSIN]	Non-toxic
4.73	O=c1c(-c2ccc(O)c(O)c2)coc2cc(O)cc(O)c12 [OROBOL]	Non-toxic
4.92	CC(C)=CCc1c2oc(C(C)(C)O)cc2c(O)c2c(=O)c(-c3ccc(O)cc3)coc12	Non-toxic
4.72	CC(C)=CCc1c(O)c(CC=C(C)C)c2occ(-c3ccc(O)cc3)c(=O)c2c1O	Non-toxic
